In ChEMBL document CHEMBL4325827, “Bifidenone: Structure-Activity Relationship and Advanced Preclinical Candidate” (J Med Chem, 2018):

Experiments:
[1] = tested on: NCI/ADR-RES; experiment: Potency index, ratio of paclitaxel IC50 to compound IC50 for taxane-resistant human NCI/ADR-RES cells after 72 hrs by CellTiter 96 aqueous nonradioactive cell proliferation assay; assay type: functional
[2] = tested on: HCT-15; experiment: Potency index, ratio of paclitaxel IC50 to compound IC50 for taxane-resistant human HCT15 cells after 72 hrs by CellTiter 96 aqueous nonradioactive cell proliferation assay; assay type: functional
[3] = tested on: OVCAR-4; experiment: Potency index, ratio of paclitaxel IC50 to compound IC50 for taxane-resistant human OVCAR4 cells after 72 hrs by CellTiter 96 aqueous nonradioactive cell proliferation assay; assay type: functional
[4] = tested on: NCI-H522; experiment: Antitumor activity against human NCI-H522 cells xenografted in Crl:NU(NCr)-Foxn1 nu mouse assessed as tumor growth inhibition at 60 mg/kg, ip qd administered for 3 consecutive days followed by 2 days of rest for 3 cycles relative to control; assay type: functional; conditions: 48 h, read-out: TGI
Method in brief: (§1)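 Female athymic nude mice bearing subcutaneous xenografts, started from cultured cells (NCI-H460, Calu-6, NCI-H69, LOX-IMVI) or from serially passaged tumour fragments (NCI-H522). Mice were grouped into vehicle and treatment arms at tumour volumes of about 75-200 mm3. Dosing was ip at 5-10 mL/kg in 22% ethanol, 38% PEG400, 40% 20 mM Na citrate pH 5.0. Caliper volumes were taken as (length × width2)/2. Treated and control delta weights were median tumour weight minus staging-day median.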

[5] = Toxicity in Crl:NU(NCr)-Foxn1 nu mouse xenografted with human NCI-H460 cells assessed as maximum body weight loss at 60 mg/kg, ip qd administered for 3 consecutive days followed by 2 days of rest for 3 cycles measured after 8 days post dose relative to control; assay type: organism-based; conditions: in vivo, 192 h; method in brief: as §1
[6] = tested on: NCI/ADR-RES; experiment: Antiproliferative activity against taxane-resistant human NCI/ADR-RES cells after 72 hrs by CellTiter 96 aqueous nonradioactive cell proliferation assay; assay type: functional, cell-based
Method in brief: (§2)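 Antiproliferation in cultured tumour cells, at least 3 replicate wells per concentration per experiment. NCI-H460 came from ATCC. M14, NCI/ADR-RES, OVCAR-4, HCT-15, ACHN and SF-295 came from the National Cancer Institute. IC50 reported from single experiments where no SD is given.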

[7] = tested on: Calu-6; experiment: Antitumor activity against human Calu6 cells xenografted in Crl:NU(NCr)-Foxn1 nu mouse assessed as tumor growth inhibition at 50 mg/kg, ip qd administered for 3 consecutive days followed by 2 days of rest for 4 cycles relative to control; assay type: functional; conditions: Calu-6, ip, 48 h, read-out: TGI; method in brief: as §1
[8] = Plasma concentration in Crl:NU(NCr)-Foxn1 nu mouse xenografted with human NCI-H460 cells at 40 mg/kg, ip injected via vehicle solution measured at 1 hr post injection by LC-MS analysis; assay type: ADME, organism-based; conditions: in vivo
Method in brief: (§3)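 Male Nu/Nu mice, some bearing NCI-H460 or LOX-IMVI xenografts, given a single ip dose at 3 mL/kg. Organic vehicle components were dissolved first, with the aqueous part added gradually. Mice were euthanized at 1 h or 3 h. Cardiac blood was taken into NaEDTA/NaF plasma separator tubes. Quantification used loratadine internal standard against a spiked blank-plasma curve. Tumours were run as duplicate ~200 mg samples homogenized in 3% SDS and extracted twice with ethyl acetate, assuming 1 g tissue = 1 mL.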

[9] = Toxicity in Crl:NU(NCr)-Foxn1 nu mouse xenografted with human NCI-H69 cells assessed as mortality at 70 mg/kg, ip dosed on day 1 followed by 4 days rest and subsequently dosed at 70 mg/kg, ip qd administered for 3 consecutive days followed by 2 days of rest for 2 cycles; assay type: organism-based; conditions: in vivo
Method in brief: (§4)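 Female athymic nude mice bearing subcutaneous xenografts started from cultured human tumor cells. Mice were split into vehicle and treatment groups once tumors reached about 75-200 mm3. Dosing was ip at 5-10 mL/kg in 22% ethanol, 38% PEG400, 40% 20 mM Na citrate pH 5.0. Deaths per group were recorded alongside maximum mean bodyweight loss.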

[10] = tested on: NCI-H69; experiment: Antitumor activity against human NCI-H69 cells xenografted in Crl:NU(NCr)-Foxn1 nu mouse assessed as tumor growth inhibition at 60 mg/kg, ip dosed on day 1 followed by 4 days rest and subsequently dosed at 60 mg/kg, ip qd administered for 3 consecutive days followed by 2 days of rest for 2 cycles relative to control; assay type: functional; conditions: read-out: TGI; method in brief: as §1
[11] = tested on: NCI-H460; experiment: Antitumor activity against human NCI-H460 cells xenografted in Crl:NU(NCr)-Foxn1 nu mouse assessed as tumor growth inhibition at 60 mg/kg, ip qd administered for 3 consecutive days followed by 2 days of rest for 3 cycles relative to control; assay type: functional; conditions: 48 h, read-out: TGI; method in brief: as §1
[12] = Toxicity in Crl:NU(NCr)-Foxn1 nu mouse xenografted with human Calu6 cells assessed as mortality at 60 mg/kg, ip qd administered for 3 consecutive days followed by 2 days of rest for 4 cycles; assay type: organism-based; conditions: in vivo, 48 h; method in brief: as §4
[13] = tested on: OVCAR-4; experiment: Antiproliferative activity against taxane-resistant human OVCAR4 cells after 72 hrs by CellTiter 96 aqueous nonradioactive cell proliferation assay; assay type: functional, cell-based; conditions: OVCAR-4, 72 h; method in brief: as §2
[14] = tested on: UO-31; experiment: Potency index, ratio of paclitaxel IC50 to compound IC50 for taxane-resistant human UO31 cells after 72 hrs by CellTiter 96 aqueous nonradioactive cell proliferation assay; assay type: functional
[15] = Toxicity in Crl:NU(NCr)-Foxn1 nu mouse xenografted with human […] cells assessed as mortality at 50 mg/kg, ip qd administered for 3 consecutive days followed by 2 days of rest for 3 cycles; assay type: organism-based; conditions: in vivo, 48 h
Method in brief: (§5)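 Female athymic nude mice bearing subcutaneous NCI-H522 xenografts started from tumor fragments kept by continuous in vivo passage. Mice were grouped once tumors reached about 75-200 mm3. Dosing was ip at 5-10 mL/kg in 22% ethanol, 38% PEG400, 40% 20 mM Na citrate pH 5.0. Deaths per group were recorded with maximum mean bodyweight loss.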

[16] = tested on: NCI-H460; experiment: Antiproliferative activity against human NCI-H460 cells after 72 hrs by CellTiter 96 aqueous nonradioactive cell proliferation assay; assay type: functional, cell-based; conditions: NCI-H460, 72 h; method in brief: as §2
[17] = Toxicity in Crl:NU(NCr)-Foxn1 nu mouse xenografted with human LOX-IMVI cells assessed as maximum body weight loss at 30 mg/kg, ip qd administered for 7 consecutive days measured after 6 days post dose relative to control; assay type: organism-based; conditions: in vivo, 144 h; method in brief: as §1
[18] = Drug uptake in tumor of human NCI-H460 cells xenografted in Crl:NU(NCr)-Foxn1 nu mouse at 40 mg/kg, ip measured at 3 hrs post injection by LC-MS analysis; assay type: ADME, organism-based, Neoplasm; conditions: in vivo; method in brief: as §3
[19] = Toxicity in Crl:NU(NCr)-Foxn1 nu mouse xenografted with human […] cells assessed as mortality at 60 mg/kg, ip qd administered for 3 consecutive days followed by 2 days of rest for 3 cycles; assay type: organism-based; conditions: in vivo, 48 h; method in brief: as §5
[20] = tested on: ACHN; experiment: Antiproliferative activity against taxane-resistant human ACHN cells after 72 hrs by CellTiter 96 aqueous nonradioactive cell proliferation assay; assay type: functional, cell-based; method in brief: as §2
[21] = Toxicity in Crl:NU(NCr)-Foxn1 nu mouse xenografted with human NCI-H69 cells assessed as maximum body weight loss at 70 mg/kg, ip dosed on day 1 followed by 4 days rest and subsequently dosed at 70 mg/kg, ip qd administered for 3 consecutive days followed by 2 days of rest for 2 cycles measured after 3 days post dose relative to control; assay type: organism-based; conditions: in vivo, 72 h; method in brief: as §1
[22] = tested on: SF-295; experiment: Potency index, ratio of paclitaxel IC50 to compound IC50 for taxane-resistant human SF295 cells after 72 hrs by CellTiter 96 aqueous nonradioactive cell proliferation assay; assay type: functional
[23] = tested on: M14; experiment: Antiproliferative activity against human M14 cells after 72 hrs by CellTiter 96 aqueous nonradioactive cell proliferation assay; assay type: functional, cell-based; conditions: M14, 72 h; method in brief: as §2

In the case of `C=CC[C@H]1C[C@]2([C@H](C)Cc3cc(O)c(OC)cc3F)OCOC2=CC1=O`, the “Ratio IC50” value [1] is reported as over 1000, the “Ratio IC50” value [2] is reported as 14 and the “Ratio IC50” value [3] is reported as over 75. The inhibition in vivo at 60 mg/kg [4] was 82%, the Activity [5] was 12% and the IC50 [6] was 9 nM. The inhibition in vivo at 50 mg/kg [7] was 76%, the Drug uptake [8] was “Active” and the Activity [9] was “Non-Toxic”. The inhibition in vivo at 60 mg/kg [10] was 77%, the inhibition in vivo at 60 mg/kg [11] was 67% and the Activity [12] was “Non-Toxic”. For the same compound, the IC50 [13] was 8 nM, the “Ratio IC50” value [14] was 34 and the Activity [15] was “Non-Toxic”. For the same compound, the IC50 [16] was 15 nM, the Activity [17] was 9% and the Drug uptake [18] was “Active”. The Activity [19] was “Non-Toxic”, the IC50 [20] was 12 nM and the Activity [21] was 9%. For the same compound, the “Ratio IC50” value [22] was 6 and the IC50 [23] was 17 nM.
